# Results taken from ChEMBL document CHEMBL4819099, “A biphenyl inhibitor of eIF4E targeting an internal binding site enables the design of cell-permeable PROTAC-degraders” (Eur J Med Chem, 2021).
# Calls of active or inactive are those of the source. No cut-off for these calls is given here.
# Experiments:
# [1] = target: T1, Protein cereblon/Eukaryotic translation initiation factor 4E (Homo sapiens) (UniProt P06730+Q96SW2); assay: Protac activity at CRBN/eIF4E in human HEK293T cells assessed as induction of intracellular eIF4E degradation at 1 uM measured after 0.5 to 24 hrs by Western blot analysis; assay type: cell-based; settings: time 0.5-24 hrs
# T1 sequence (P06730 whole entry, looked up): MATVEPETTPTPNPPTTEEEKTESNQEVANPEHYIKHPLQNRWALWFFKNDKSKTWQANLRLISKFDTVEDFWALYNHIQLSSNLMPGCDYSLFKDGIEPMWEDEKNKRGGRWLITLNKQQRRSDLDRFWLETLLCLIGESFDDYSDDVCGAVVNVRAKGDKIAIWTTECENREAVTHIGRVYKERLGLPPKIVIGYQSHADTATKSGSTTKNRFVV
# T1 sequence (Q96SW2 whole entry, looked up): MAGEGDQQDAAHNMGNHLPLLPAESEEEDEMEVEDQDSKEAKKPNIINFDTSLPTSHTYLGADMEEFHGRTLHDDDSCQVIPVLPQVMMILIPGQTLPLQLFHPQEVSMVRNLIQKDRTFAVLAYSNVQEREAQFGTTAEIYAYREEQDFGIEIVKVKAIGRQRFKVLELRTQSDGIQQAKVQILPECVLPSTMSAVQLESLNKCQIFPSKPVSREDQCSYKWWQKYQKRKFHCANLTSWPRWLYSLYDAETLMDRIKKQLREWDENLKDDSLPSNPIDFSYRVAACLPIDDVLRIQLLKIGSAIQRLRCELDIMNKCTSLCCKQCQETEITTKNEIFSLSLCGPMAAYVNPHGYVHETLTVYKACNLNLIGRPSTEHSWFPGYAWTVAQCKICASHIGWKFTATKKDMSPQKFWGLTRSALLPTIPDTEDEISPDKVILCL
# Outline: (§1)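 HEK293T cells exposed either to 0.1-10 μM PROTAC for 24 h or to 1 μM PROTAC for 0.5 to 24 h, DMSO-treated cells alongside; eIF4E level assessed by immunoblotting.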
# [2] = target: T1, Protein cereblon/Eukaryotic translation initiation factor 4E (Homo sapiens); assay: Protac activity at CRBN/eIF4E in human HEK293T cells assessed as induction of eIF4E ubiquitination at 1 uM in presence of 26S proteasome inhibitor, Bortezomib by Western blot analysis; assay type: cell-based
# Outline: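 HEK293T cells incubated with 1 μM PROTAC plus 100 nM bortezomib; eIF4E ubiquitination compared with bortezomib-alone and DMSO-treated cells.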
# [3] = target: T1, Protein cereblon/Eukaryotic translation initiation factor 4E (Homo sapiens); assay: Protac activity at CRBN/eIF4E in human HEK293T cells assessed as induction of intracellular eIF4E degradation at 0.1 to 10 uM measured after 24 hrs by Western blot analysis; assay type: cell-based; settings: dose 0.1-10 µM; outline: as §1
# Protein cereblon = Protein cereblon (Homo sapiens, UniProt Q96SW2); assay: Binding affinity to Cereblon in human Flp293T cells transfected with BRD4(BD2)-GFP fusion protein and mCherry reporter assessed as inhibition of dBET6-induced BRD4(BD2) degradation after 5 hrs fluorescence based analysis; assay type: cell-based, Flp-In-293
# Protein cereblon, sequence (Q96SW2 whole entry, the tested form may be a part): as the sequence (Q96SW2 whole entry, looked up) above
# Outline: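 Flp293T cells stably expressing BRD4_BD2-GFP plus mCherry reporter, seeded a day earlier in FluoroBrite DMEM/10% FBS; compounds in dose response co-dosed with 100 nM dBET6 (0.5% DMSO), 5 h. […] Lenalidomide positive control.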
# HeLa = assay: Cytotoxicity activity against human HeLa cells assessed as cell killing at 10 uM measured after 24 hrs by CellTiter Glo luminescence assay; assay type: functional
# Outline: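 HeLa cells in 4.5 g/L glucose DMEM, 10% FBS, 1% pen/strep, 5x10³ cells/well; medium replaced 24 h post-seeding with drug-containing medium at equal DMSO. CellTiter-Glo luminescence read, normalized to DMSO control; at least two experiments, triplicates.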
# [4] = target: Protein cereblon/Sal-like protein 4 (Homo sapiens) (UniProt Q96SW2+Q9UJQ4); assay: Protac activity at CRBN/SALL4 in human Kelly cells assessed as induction of SALL4 degradation by measuring downregulation of SALL4 protein expression at 1 uM measured after 5 hrs by proteomics analysis based LC-MS analysis; assay type: cell-based
# Protein cereblon/Sal-like protein 4 (Homo sapiens), sequence (Q96SW2 whole entry, looked up): as above
# Protein cereblon/Sal-like protein 4 (Homo sapiens), sequence (Q9UJQ4 whole entry, looked up): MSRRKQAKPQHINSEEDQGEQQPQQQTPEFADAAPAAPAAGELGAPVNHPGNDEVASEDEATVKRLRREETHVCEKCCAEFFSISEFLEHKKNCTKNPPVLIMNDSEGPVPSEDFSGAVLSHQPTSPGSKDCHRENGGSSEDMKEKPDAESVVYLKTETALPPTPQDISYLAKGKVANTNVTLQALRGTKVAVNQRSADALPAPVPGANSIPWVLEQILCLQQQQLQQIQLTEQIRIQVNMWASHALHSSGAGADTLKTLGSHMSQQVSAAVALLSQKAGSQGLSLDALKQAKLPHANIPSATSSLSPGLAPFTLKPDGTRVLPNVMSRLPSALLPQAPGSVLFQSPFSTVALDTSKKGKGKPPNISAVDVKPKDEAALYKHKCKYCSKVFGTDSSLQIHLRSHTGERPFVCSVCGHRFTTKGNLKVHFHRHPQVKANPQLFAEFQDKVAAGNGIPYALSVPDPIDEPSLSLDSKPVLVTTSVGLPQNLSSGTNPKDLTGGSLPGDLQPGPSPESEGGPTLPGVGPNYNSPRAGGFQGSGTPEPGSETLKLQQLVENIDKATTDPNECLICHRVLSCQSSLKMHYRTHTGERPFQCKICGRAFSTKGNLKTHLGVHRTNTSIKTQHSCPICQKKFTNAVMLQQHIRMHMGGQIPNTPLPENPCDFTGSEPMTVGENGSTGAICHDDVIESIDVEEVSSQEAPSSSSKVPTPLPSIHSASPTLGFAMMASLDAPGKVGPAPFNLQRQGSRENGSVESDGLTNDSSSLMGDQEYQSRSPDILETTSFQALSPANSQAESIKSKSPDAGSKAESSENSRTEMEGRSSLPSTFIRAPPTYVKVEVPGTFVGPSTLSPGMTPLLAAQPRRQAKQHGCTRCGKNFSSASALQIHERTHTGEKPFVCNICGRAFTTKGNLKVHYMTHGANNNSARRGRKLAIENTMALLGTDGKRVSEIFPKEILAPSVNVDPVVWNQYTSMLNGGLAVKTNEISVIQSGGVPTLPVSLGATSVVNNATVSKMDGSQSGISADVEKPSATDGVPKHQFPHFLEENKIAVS
# Outline: (§2)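 Kelly cells given 1 μM compound or DMSO (biological triplicate) for 5 h; urea/EPPS pH 8.5 lysis, 100 μg protein reduced, alkylated, digested, TMT-labelled, high-pH reverse-phase fractionated into 96 fractions; LC-MS over a 190 min 9-32% acetonitrile gradient with MS3-based TMT quantification with real-time search; change relative to DMSO.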
# [5] = target: Protein cereblon/Zinc finger protein 692 (Homo sapiens) (UniProt Q96SW2+Q9BU19); assay: Protac activity at CRBN/ZNF692 in human Kelly cells assessed as induction of ZNF692 degradation by measuring downregulation of ZNF692 protein expression at 1 uM measured after 5 hrs by proteomics analysis based LC-MS analysis; assay type: cell-based; outline: as §2
# Protein cereblon/Zinc finger protein 692 (Homo sapiens), sequence (Q96SW2 whole entry, looked up): as the sequence (Q96SW2 whole entry, looked up) above
# Protein cereblon/Zinc finger protein 692 (Homo sapiens), sequence (Q9BU19 whole entry, looked up): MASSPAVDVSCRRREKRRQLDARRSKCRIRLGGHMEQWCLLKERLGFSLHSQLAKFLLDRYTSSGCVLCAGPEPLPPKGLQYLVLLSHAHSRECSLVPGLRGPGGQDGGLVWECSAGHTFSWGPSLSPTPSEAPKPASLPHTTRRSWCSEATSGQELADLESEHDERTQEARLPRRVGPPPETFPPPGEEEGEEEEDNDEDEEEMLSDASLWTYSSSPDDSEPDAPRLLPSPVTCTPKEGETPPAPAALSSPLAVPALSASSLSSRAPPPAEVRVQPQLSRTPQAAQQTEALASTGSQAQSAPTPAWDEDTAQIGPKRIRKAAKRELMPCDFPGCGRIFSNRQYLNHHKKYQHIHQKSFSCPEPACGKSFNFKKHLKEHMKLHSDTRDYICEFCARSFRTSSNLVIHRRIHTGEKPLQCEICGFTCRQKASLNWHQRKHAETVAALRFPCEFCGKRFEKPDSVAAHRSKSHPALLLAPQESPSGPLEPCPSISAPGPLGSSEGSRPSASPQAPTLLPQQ
# [6] = target: Protein cereblon/Zinc finger protein 827 (Homo sapiens) (UniProt Q96SW2+Q17R98); assay: Protac activity at CRBN/ZNF827 in human Kelly cells assessed as induction of ZNF827 degradation by measuring downregulation of ZNF827 protein expression at 1 uM measured after 5 hrs by proteomics analysis based LC-MS analysis; assay type: cell-based; outline: as §2
# Protein cereblon/Zinc finger protein 827 (Homo sapiens), sequence (Q17R98 whole entry, looked up): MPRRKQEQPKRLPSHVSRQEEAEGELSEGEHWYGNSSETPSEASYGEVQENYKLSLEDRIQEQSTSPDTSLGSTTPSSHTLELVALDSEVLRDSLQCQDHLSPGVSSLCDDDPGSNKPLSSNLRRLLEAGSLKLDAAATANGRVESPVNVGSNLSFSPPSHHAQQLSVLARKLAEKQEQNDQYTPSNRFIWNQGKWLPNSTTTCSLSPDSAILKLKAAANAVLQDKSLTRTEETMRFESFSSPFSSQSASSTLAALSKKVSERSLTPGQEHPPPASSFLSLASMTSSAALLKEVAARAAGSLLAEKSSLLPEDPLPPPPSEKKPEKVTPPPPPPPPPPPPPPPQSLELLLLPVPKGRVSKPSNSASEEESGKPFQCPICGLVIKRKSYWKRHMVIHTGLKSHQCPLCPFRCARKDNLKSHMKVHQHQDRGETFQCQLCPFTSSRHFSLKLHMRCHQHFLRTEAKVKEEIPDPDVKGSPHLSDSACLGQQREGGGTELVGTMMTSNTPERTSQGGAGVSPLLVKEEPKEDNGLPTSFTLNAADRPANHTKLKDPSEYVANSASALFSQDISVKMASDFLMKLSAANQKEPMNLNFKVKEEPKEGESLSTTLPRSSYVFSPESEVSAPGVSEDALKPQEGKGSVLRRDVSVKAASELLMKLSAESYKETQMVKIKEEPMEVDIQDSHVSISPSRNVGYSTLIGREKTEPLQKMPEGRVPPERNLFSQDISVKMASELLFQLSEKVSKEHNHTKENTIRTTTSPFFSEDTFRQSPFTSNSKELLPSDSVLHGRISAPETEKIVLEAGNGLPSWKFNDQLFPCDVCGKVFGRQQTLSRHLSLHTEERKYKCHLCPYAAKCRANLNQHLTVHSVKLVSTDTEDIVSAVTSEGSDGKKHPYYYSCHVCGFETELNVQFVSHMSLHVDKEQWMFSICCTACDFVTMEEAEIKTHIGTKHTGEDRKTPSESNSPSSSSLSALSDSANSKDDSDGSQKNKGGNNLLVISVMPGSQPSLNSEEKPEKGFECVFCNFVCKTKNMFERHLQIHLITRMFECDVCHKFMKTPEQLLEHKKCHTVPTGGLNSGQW
# Protein cereblon/Zinc finger protein 827 (Homo sapiens), sequence (Q96SW2 whole entry, looked up): as the sequence (Q96SW2 whole entry, looked up) above
# [7] = target: T1, Protein cereblon/Eukaryotic translation initiation factor 4E (Homo sapiens); assay: Protac activity at CRBN/eIF4E in human Kelly cells assessed as induction of eIF4E degradation by measuring downregulation of eIF4E protein expression at 1 uM measured after 5 hrs by proteomics analysis based LC-MS analysis; assay type: cell-based; outline: as §2
# MCF7 [8] = assay: Cytotoxicity against human MCF7 cells assessed as reduction in cell viability after 48 hrs by Cell specific bioluminescence imaging (CS-BLI) assay; settings: MCF7, 48 h
# MM1.S [9] = assay: Cytotoxicity against human MM1.S cells assessed as reduction in cell viability after 48 hrs by Cell specific bioluminescence imaging (CS-BLI) assay
# MCF7 [10] = assay: Cytotoxicity against human MCF7 cells assessed as reduction in cell viability after 24 hrs by Cell specific bioluminescence imaging (CS-BLI) assay; settings: MCF7, 24 h
# MM1.S [11] = assay: Cytotoxicity against human MM1.S cells assessed as reduction in cell viability after 72 hrs by Cell specific bioluminescence imaging (CS-BLI) assay
# MM1.S [12] = assay: Cytotoxicity against human MM1.S cells assessed as reduction in cell viability after 24 hrs by Cell specific bioluminescence imaging (CS-BLI) assay
# MCF7 [13] = assay: Cytotoxicity against human MCF7 cells assessed as reduction in cell viability after 72 hrs by Cell specific bioluminescence imaging (CS-BLI) assay; settings: MCF7, 72 h
structure (smiles),measurement,setting,value
C/C(=N\Nc1nc(-c2ccc(Cl)c(Cl)c2)c(CC(=O)NCCNc2cccc3c2C(=O)N(C2CCC(=O)NC2=O)C3=O)s1)C(=O)OCOC(=O)C(C)(C)C (configuration not stated),Activity,[1],inactive
same,Activity,[2],inactive
same,Activity,[3],inactive
same,IC50,Protein cereblon,20.7 µM
C/C(=N\Nc1nc(-c2ccc(-c3ccccc3)cc2)cs1)C(=O)NCCNc1cccc2c1C(=O)N(C1CCC(=O)NC1=O)C2=O (configuration not stated),Activity,[1],inactive
same,Activity,[2],inactive
same,Activity,[3],inactive
same,Activity,HeLa,50%
C/C(=N\Nc1nc(-c2ccc(-c3ccccc3)cc2)cs1)C(=O)NCCCNc1cccc2c1C(=O)N(C1CCC(=O)NC1=O)C2=O (configuration not stated),Activity,HeLa,50%
O=C(COc1cccc2c1C(=O)N(C1CCC(=O)NC1=O)C2=O)NCCCCNC(=O)Cc1sc(N/N=C(\Cc2ccccc2[N+](=O)[O-])C(=O)O)nc1-c1ccc(Cl)c(Cl)c1 (configuration not stated),Activity,Protein cereblon; Flp-In-293,inactive
O=C1CCC(N2C(=O)c3cccc(NCCCCNC(=O)/C(=N\Nc4nc(-c5ccc(-c6ccccc6)cc5)cs4)c4ccccc4[N+](=O)[O-])c3C2=O)C(=O)N1 (configuration not stated),IC50,Protein cereblon,13 µM
C/C(=N\Nc1nc(-c2ccc(-c3ccccc3)cc2)cs1)C(=O)NCCCCNc1cccc2c1C(=O)N(C1CCC(=O)NC1=O)C2=O (configuration not stated),Activity,[4],Active
same,Activity,[5],Active
same,Activity,[6],Active
same,IC50,Protein cereblon,1.6 µM
same,Activity,[7],inactive
O=C(O)C(Cc1ccccc1[N+](=O)[O-])=NNc1nc(-c2ccc(Cl)c(Cl)c2)cs1,IC50,MCF7 [8],43.1 µM
same,IC50,MM1.S [9],18.7 µM
same,IC50,MCF7 [10],71.2 µM
same,IC50,MM1.S [11],15.6 µM
same,IC50,MM1.S [12],22.6 µM
same,IC50,MCF7 [13],35.1 µM
